Source: ChEMBL document CHEMBL1275308, “Synthesis, analgesic and anti-inflammatory evaluation of some novel quinazoline derivatives” (Eur J Med Chem, 2010)
The source made the active and inactive calls.

Legend:
[1] = tested on: Mus musculus; experiment: Analgesic activity against heat induced nociception in Swiss albino mouse assessed as increase in latency at 100 mg/kg, po measured 60 mins post compound dose by hot plate method relative to pretreatment level; assay type: functional
Procedure, shortened: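 Mice; test compounds and indomethacin, each at 100 mg/kg orally as a suspension in 1% carboxymethyl cellulose. Six groups of six animals, with a vehicle negative control. Reaction time recorded at 30 min, 1, 2 and 3 h after treatment, cut-off 10 s. Effect expressed as percentage of the pretreatment level. Values are means.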

[2] = tested on: Rattus norvegicus; experiment: Antiinflammatory activity in rat assessed as inhibition of formaldehyde-induced paw edema at 100 mg/kg, po qd for 4 days administered 1 hr before formaldehyde challenge measured 2 hrs post formaldehyde challenge relative to untreated control; assay type: functional
Procedure, shortened: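 Rats dosed orally at 100 mg/kg once daily for 4 d, with an indomethacin reference and a vehicle control. Right hind paw volume measured by plethysmometer before challenge. 0.2 mL of 10% w/v formaldehyde injected subplantar 1 h after drug. Paw volume measured 1 and 2 h after injection. Results given as % inhibition versus control; means, ANOVA with Dunnett's test.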

[3] = tested on: Mus musculus; experiment: Toxicity in mouse assessed as mortality at 500 mg/kg, po measured 24 hrs post dose; assay type: organism-based; set-up: dose 500 mg/kg, route oral; details: in vivo
[4] = tested on: Mus musculus; experiment: Toxicity in mouse assessed as mortality at 750 mg/kg, po measured 24 hrs post dose; assay type: organism-based; set-up: dose 750 mg/kg, route oral; details: in vivo
[5] = tested on: Mus musculus; experiment: Toxicity in mouse assessed as mortality at 1000 mg/kg, po measured 24 hrs post dose; assay type: organism-based; set-up: dose 1000 mg/kg, route oral; details: in vivo
[6] = tested on: Mus musculus; experiment: Toxicity in mouse assessed as incidence of toxic symptoms at 500 mg/kg, po measured 24 hrs post dose; assay type: organism-based; set-up: dose 500 mg/kg, route oral; details: in vivo
[7] = tested on: Mus musculus; experiment: Toxicity in mouse assessed as incidence of toxic symptoms at 750 mg/kg, po measured 24 hrs post dose; assay type: organism-based; set-up: dose 750 mg/kg, route oral; details: in vivo
[8] = tested on: Mus musculus; experiment: Toxicity in mouse assessed as incidence of toxic symptoms at 1000 mg/kg, po measured 24 hrs post dose; assay type: organism-based; set-up: dose 1000 mg/kg, route oral; details: in vivo
[9] = tested on: Mus musculus; experiment: Toxicity in mouse assessed as induction of sedation at 500 to 1000 mg/kg, po measured within 24 hrs post dose; assay type: organism-based; set-up: dose 500-1000 mg/kg, route oral; details: in vivo
[10] = tested on: Mus musculus; experiment: Toxicity in mouse assessed as induction of muscle relaxation at 500 to 1000 mg/kg, po measured within 24 hrs post dose; assay type: organism-based; set-up: dose 500-1000 mg/kg, route oral; details: in vivo
[11] = tested on: Mus musculus; experiment: Toxicity in mouse assessed as induction of calmness at 500 to 1000 mg/kg, po measured within 24 hrs post dose; assay type: organism-based; set-up: dose 500-1000 mg/kg, route oral; details: in vivo
[12] = tested on: Mus musculus; experiment: Toxicity in mouse assessed as induction of urination at 500 to 1000 mg/kg, po measured within 24 hrs post dose; assay type: organism-based; set-up: dose 500-1000 mg/kg, route oral; details: in vivo

| Compound | Activity [1] | inhibition in vivo at 100 mg/kg [2] [%] | Activity [3] | Activity [4] | Activity [5] | Activity [6] | Activity [7] | Activity [8] | Activity [9] | Activity [10] | Activity [11] | Activity [12] |
| --- | --- | --- | --- | --- | --- | --- | --- | --- | --- | --- | --- | --- |
| Clc1ccc(-c2nc(N3CCC(c4ccccc4)CC3)c3cc(I)ccc3n2)cc1 | inactive | 41.4 | – | – | – | – | – | – | – | – | – | – |
| Clc1ccc(-c2nc(N3CCN(c4ccccc4)CC3)c3cc(Br)ccc3n2)cc1 | inactive | 16.2 | Non-toxic | Non-toxic | Non-toxic | Non-toxic | Non-toxic | Non-toxic | Toxic | Toxic | Toxic | – |
| c1ccc(-c2nc(N3CCC(c4ccccc4)CC3)c3ccccc3n2)cc1 | 153.8% | 85.3 | Non-toxic | Non-toxic | Non-toxic | Non-toxic | Non-toxic | Non-toxic | – | – | – | – |
| Brc1ccc2nc(-c3ccccc3)nc(N3CCC(c4ccccc4)CC3)c2c1 | 89.8% | 57.6 | Non-toxic | Non-toxic | Non-toxic | Non-toxic | Non-toxic | Non-toxic | – | – | – | – |
| CN1CCN(c2nc(-c3ccccc3)nc3ccc(I)cc23)CC1 | inactive | 39.6 | – | – | – | – | – | – | – | – | – | – |
| CN1CCN(c2nc(-c3ccc(Cl)cc3)nc3ccc(I)cc23)CC1 | inactive | 17 | – | – | – | – | – | – | – | – | – | – |
| Brc1ccc2nc(-c3ccccc3)nc(N3CCN(c4ccccc4)CC3)c2c1 | inactive | 40.7 | – | – | – | – | – | – | – | – | – | – |
| CN1CCN(c2nc(-c3ccccc3)nc3ccccc23)CC1 | 86.2% | 45.2 | – | – | – | – | – | – | – | – | – | – |
| CCOC(=O)C1CCN(c2nc(-c3ccccc3)nc3ccccc23)CC1 | 98.5% | 70.3 | Non-toxic | Non-toxic | Non-toxic | Non-toxic | Non-toxic | Non-toxic | – | – | – | – |
| c1ccc(-c2nc(N3CCN(c4ccccc4)CC3)c3ccccc3n2)cc1 | 107.3% | 77.4 | Non-toxic | Non-toxic | Non-toxic | Non-toxic | Non-toxic | Non-toxic | – | – | – | Toxic |
| O=c1[nH]nc(C2CCN(c3nc(-c4ccccc4)nc4ccccc34)CC2)s1 | 81.5% | 12.7 | Non-toxic | Non-toxic | Non-toxic | Non-toxic | Non-toxic | Non-toxic | – | – | – | – |
| Clc1ccc(-c2nc(N3CCN(c4ccccc4)CC3)c3cc(I)ccc3n2)cc1 | inactive | 13.5 | – | – | – | – | – | – | – | – | – | – |
| CC1CCN(c2nc(-c3ccc(Cl)cc3)nc3ccccc23)CC1 | inactive | 55.1 | – | – | – | – | – | – | – | – | – | – |
| CC1CCN(c2nc(-c3ccccc3)nc3ccc(I)cc23)CC1 | 85.7% | 56.4 | – | – | – | – | – | – | – | – | – | – |
| Ic1ccc2nc(-c3ccccc3)nc(N3CCC(c4ccccc4)CC3)c2c1 | 110.2% | 82.5 | Non-toxic | Non-toxic | Non-toxic | Non-toxic | Non-toxic | Non-toxic | – | – | – | Toxic |
| CC1CCN(c2nc(-c3ccc(Cl)cc3)nc3ccc(Br)cc23)CC1 | 85.2% | 55.1 | – | – | – | – | – | – | – | – | – | – |
| Clc1ccc(-c2nc(N3CCC(c4ccccc4)CC3)c3cc(Br)ccc3n2)cc1 | 106.1% | 50 | Non-toxic | Non-toxic | Non-toxic | Non-toxic | Non-toxic | Non-toxic | – | – | – | Toxic |
| CC1CCN(c2nc(-c3ccccc3)nc3ccccc23)CC1 | 88% | 69 | – | – | – | – | – | – | – | – | – | – |
| CC1CCN(c2nc(-c3ccc(Cl)cc3)nc3ccc(I)cc23)CC1 | 82.3% | 45.8 | – | – | – | – | – | – | – | – | – | – |
| S=c1[nH]nc(C2CCN(c3nc(-c4ccccc4)nc4ccccc34)CC2)s1 | 88% | 71.3 | Non-toxic | Non-toxic | Non-toxic | Non-toxic | Non-toxic | Non-toxic | – | – | – | – |
| Clc1ccc(-c2nc(N3CCC(c4ccccc4)CC3)c3ccccc3n2)cc1 | 87.3% | 53.7 | – | – | – | – | – | – | – | – | – | – |
| Nc1nnc(C2CCN(c3nc(-c4ccccc4)nc4ccccc34)CC2)s1 | 83.2% | 73 | Non-toxic | Non-toxic | Non-toxic | Non-toxic | Non-toxic | Non-toxic | Toxic | Toxic | Toxic | – |
| CC1CCN(c2nc(-c3ccccc3)nc3ccc(Br)cc23)CC1 | inactive | 57.8 | – | – | – | – | – | – | – | – | – | – |
| Clc1ccc(-c2nc(N3CCN(c4ccccc4)CC3)c3ccccc3n2)cc1 | inactive | 12.6 | – | – | – | – | – | – | – | – | – | – |
| Ic1ccc2nc(-c3ccccc3)nc(N3CCN(c4ccccc4)CC3)c2c1 | inactive | 39.2 | Non-toxic | Non-toxic | Non-toxic | Non-toxic | Non-toxic | Non-toxic | Toxic | Toxic | Toxic | – |
| CN1CCN(c2nc(-c3ccc(Cl)cc3)nc3ccccc23)CC1 | inactive | 37 | – | – | – | – | – | – | – | – | – | – |
| CN1CCN(c2nc(-c3ccccc3)nc3ccc(Br)cc23)CC1 | inactive | 45 | – | – | – | – | – | – | – | – | – | – |
| COc1ccc2c(c1)c(CC(=O)O)c(C)n2C(=O)c1ccc(Cl)cc1 [INDOMETHACIN] | 97.5% | 78.3 | – | – | – | – | – | – | – | – | – | – |
| CN1CCN(c2nc(-c3ccc(Cl)cc3)nc3ccc(Br)cc23)CC1 | inactive | 20 | – | – | – | – | – | – | – | – | – | – |
